Data on 30 compounds can be found in ChEMBL document CHEMBL1649405, “Structure-activity relationships study of 6-chloro-4-(2-chlorophenyl)-3-(2-hydroxyethyl) quinolin-2(1H)-one derivatives as novel non-nucleoside anti-hepatitis B virus agents” (Eur J Med Chem, 2011).

Data set [1] in a line: Cytotoxicity against human HepG2(2.2.15) cells. It is filed as cell-based. A digest of the protocol:
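HepG 2.2.15 cells in DMEM with 10% FBS, 37 °C, 5% CO2. CC50 = concentration killing 50% of cells. Mean of two independent experiments.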

Data set [2] deals with Hepatitis B virus. The data set can be described thus: Antiviral activity against Hepatitis B virus infected in human HepG2(2.2.15) cells assessed as inhibition of viral surface antigen secretion after 6 days by ELISA. It is filed as functional, organism-based. The conditions noted are these: HepG2 2.2.15, 144 h. A digest of the protocol:
(§1)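 HepG 2.2.15 cells in DMEM with 10% FBS, 37 °C, 5% CO2. Treated for 6 days with refeeding every other day. Culture medium centrifuged at 6000 g to clear debris. HBeAg or HBsAg measured by quantitative ELISA on a microplate reader. IC50 = concentration giving 50% inhibition of secretion. Mean of two independent experiments.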
(In an ELISA, binding on a coated surface is turned into a signal by an enzyme label.)

A short description of data set [3]: Selectivity index, ratio of CC50 for human HepG2(2.2.15) cells to IC50 for Hepatitis B virus infected in human HepG2(2.2.15) cells assessed as inhibition of viral e antigen secretion. It is filed as functional. A digest of the protocol:
(§2)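 Ratio of CC50 in HepG 2.2.15 cells to the IC50 for HBeAg or HBsAg secretion. Both values come from ELISA and cytotoxicity runs on the same cell line. Each input is the mean of two independent experiments.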

In data set [4] the test system is Hepatitis B virus. As to the kind of experiment: Antiviral activity against Hepatitis B virus infected in human HepG2(2.2.15) cells assessed as inhibition of viral e antigen secretion after 6 days by ELISA. It is filed as functional, organism-based. The following applies: HepG2 2.2.15, 144 h. A digest of the protocol: as §1
A short description of data set [5]: Selectivity index, ratio of CC50 for human HepG2(2.2.15) cells to IC50 for Hepatitis B virus infected in human HepG2(2.2.15) cells assessed as inhibition of viral surface antigen secretion. It is filed as functional. A digest of the protocol: as §2
Data set [6] deals with Hepatitis B virus. The data set can be described thus: Antiviral activity against Hepatitis B virus infected in human HepG2(2.2.15) cells assessed as inhibition of viral DNA replication after 6 days by PCR analysis. It is filed as functional, organism-based. A digest of the protocol:
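HepG 2.2.15 cells in DMEM with 10% FBS, 5 mM L-glutamine, penicillin/streptomycin, 37 °C, 5% CO2; seeded 5 × 10^5 per well, medium changed every 2 days. Compound added after 6 days, refed every other day for 6 more days. HBV DNA by real-time PCR against a cloned HBV plasmid standard series. IC50 = 50% inhibition. Mean of two independent experiments.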

Where [7] appears, read: Hepatitis B virus, HepG2 2.2.15, 144 h, read-out: IC50.

By CC50 is commonly meant the concentration that lowers cell viability or growth by half. High values mean lower toxicity to the cells, low ones greater toxicity to the cells. What is called IC50 is the point on the concentration scale where inhibition reaches its midpoint. For the compound `COc1ccccc1/C=C/C(=O)OCCc1c(-c2ccccc2Cl)c2cc(Cl)ccc2[nH]c1=O`, the CC50 in data set [1] came out at 770 µM. The IC50 with Hepatitis B virus [2] was 61 µM; in the data set on Hepatitis B virus [4], 24 µM; with Hepatitis B virus [6] (hepg2 2.2.15) it was “Not Active”. Further, the “Selectivity Index” value in data set [3] came to 32; in data set [5], 13.
Take `COc1cccc(/C=C/C(=O)OCc2c(-c3ccccc3Cl)c3cc(Cl)ccc3[nH]c2=O)c1`: in data set [1], the CC50 was > 1800 µM. The IC50 in the data set with Hepatitis B virus [2] is 11 µM; in the data set on Hepatitis B virus [4] it was 18 µM; in the data set on Hepatitis B virus [6] (setting [7]), 160 µM. Besides, the results for the “Selectivity Index” value in data set [3] and in data set [5] were >100 and >170, respectively.
Take `O=C(/C=C/c1cccc(F)c1)OCCc1c(-c2ccccc2Cl)c2cc(Cl)ccc2[nH]c1=O`: in data set [1], the CC50 was > 1600 µM. In addition, the values for the IC50 in the data set with Hepatitis B virus [2], with Hepatitis B virus [4] and with Hepatitis B virus [6] (setting [7]) were 33 µM, 27 µM and 110 µM, respectively. Further, the “Selectivity Index” value in data set [3] is listed as >58; in data set [5], >48.
Take `CC(=O)NCC(=O)OCCc1c(-c2ccccc2Cl)c2cc(Cl)ccc2[nH]c1=O`: in data set [1], the CC50 was 110 µM. Moreover, the values for the IC50 with Hepatitis B virus [2] and with Hepatitis B virus [4] were 74 µM and > 110 µM, respectively. Also, the “Selectivity Index” value in data set [3] was <1; in data set [5], 1.4.
For `CCC(=O)OCCc1c(-c2ccccc2Cl)c2cc(Cl)ccc2[nH]c1=O` the same measures were 95 µM, 59 µM, 62 µM, 1.5 and 1.6.
As for `O=C(/C=C/c1cccc(C(F)(F)F)c1)OCCc1c(-c2ccccc2Cl)c2cc(Cl)ccc2[nH]c1=O`, the CC50 in data set [1] is > 1400 µM. Moreover, the half-inhibitory concentration (IC50) turned out to be 58 µM in the data set on Hepatitis B virus [2], 22 µM in the data set on Hepatitis B virus [4] and 410 µM with Hepatitis B virus [6] (setting [7]). For the same compound, the results for the “Selectivity Index” value in data set [3] and in data set [5] were >63 and >24, respectively.
`O=C(/C=C/c1ccccc1)OCCc1c(-c2ccccc2Cl)c2cc(Cl)ccc2[nH]c1=O`: the CC50 in data set [1] was 230 µM. The IC50 in the data set on Hepatitis B virus [2] was found to be 30 µM; in the data set with Hepatitis B virus [4], 56 µM. Further, the “Selectivity Index” value in data set [3] is 4; in data set [5], 7.6.
For `CC(=O)N1CCC(C(=O)OCCc2c(-c3ccccc3Cl)c3cc(Cl)ccc3[nH]c2=O)CC1` the same measures were 82 µM, 51 µM, > 82 µM, <1 and 1.6.
With `O=c1[nH]c2ccc(Cl)cc2c(-c2ccccc2Cl)c1CCO`, the 50% cytotoxic concentration (CC50) in data set [1] was 380 µM. Also, the IC50 in the data set on Hepatitis B virus [2] stood at 86 µM; in the data set on Hepatitis B virus [4], 360 µM. The figures for the “Selectivity Index” value in data set [3] and in data set [5] were 1 and 4.4, respectively.
The matching figures for `CC(=O)OCCc1c(-c2ccccc2Cl)c2cc(Cl)ccc2[nH]c1=O`: 27 µM, 74 µM, > 27 µM, <1 and <1.
The matching figures for `N#CCC(=O)OCCc1c(-c2ccccc2Cl)c2cc(Cl)ccc2[nH]c1=O`: 100 µM, 75 µM, > 100 µM, <1 and 1.3.
For `C=CCn1c(=O)c(CCO)c(-c2ccccc2Cl)c2cc(Cl)ccc21` the same measures were 23 µM, 10 µM, 12 µM, 1.9 and 2.3.
Take `CCCC(=O)OCCc1c(-c2ccccc2Cl)c2cc(Cl)ccc2[nH]c1=O`: the CC50 in data set [1] is 52 µM. For the same compound, the results for the IC50 with Hepatitis B virus [2] and in the data set on Hepatitis B virus [4] were 35 µM and > 52 µM, respectively. Further, the “Selectivity Index” value is listed as <1 in data set [3] and 1.5 in data set [5].
For `O=C(O)CCC(=O)OCCc1c(-c2ccccc2Cl)c2cc(Cl)ccc2[nH]c1=O` the same measures were 110 µM, 150 µM, > 110 µM, <1 and <1.
Compound `O=C(OCCc1c(-c2ccccc2Cl)c2cc(Cl)ccc2[nH]c1=O)c1ccccc1` showed a CC50 in data set [1] of 43 µM. In addition, the IC50 in the data set with Hepatitis B virus [2] was 32 µM; with Hepatitis B virus [4], > 43 µM. The “Selectivity Index” value is <1 in data set [3] and 1.42 in data set [5].
The matching figures for `CCOCC(=O)OCCc1c(-c2ccccc2Cl)c2cc(Cl)ccc2[nH]c1=O`: 130 µM, 95 µM, > 130 µM, <1 and 1.4.
`O=C(OCCc1c(-c2ccccc2Cl)c2cc(Cl)ccc2[nH]c1=O)c1ccco1` registered a CC50 in data set [1] of 98 µM. Moreover, the IC50 in the data set with Hepatitis B virus [2] was 51 µM; with Hepatitis B virus [4] it was 58 µM. In addition, the “Selectivity Index” value in data set [3] turned out to be 1.6; in data set [5] it was 1.9.
For `COCC(=O)OCCc1c(-c2ccccc2Cl)c2cc(Cl)ccc2[nH]c1=O` the same measures were 74 µM, 32 µM, > 74 µM, <1 and 1.4.
`O=C(/C=C/c1ccc2c(c1)OCO2)OCCc1c(-c2ccccc2Cl)c2cc(Cl)ccc2[nH]c1=O`: the IC50 was found to be 150 µM with Hepatitis B virus [2], 220 µM in the data set on Hepatitis B virus [4] and 160 µM in the data set with Hepatitis B virus [6] (setting [7]). For the same compound, the “Selectivity Index” value in data set [3] was >5.4; in data set [5] it was >8.1.
`O=C(CCOc1ccccc1)OCCc1c(-c2ccccc2Cl)c2cc(Cl)ccc2[nH]c1=O` yielded a CC50 in data set [1] of 46 µM. Moreover, the values for the IC50 in the data set on Hepatitis B virus [2] and in the data set on Hepatitis B virus [4] were 33 µM and 35 µM, respectively. The “Selectivity Index” value in data set [3] was found to be 1.3; in data set [5] it was 1.4.
Compound `CC(=O)OCC(=O)OCCc1c(-c2ccccc2Cl)c2cc(Cl)ccc2[nH]c1=O` displayed a cytotoxic concentration (CC50) in data set [1] of 100 µM. Moreover, the IC50 with Hepatitis B virus [2] was 57 µM; with Hepatitis B virus [4], 71 µM. The entries for the “Selectivity Index” value in data set [3] and in data set [5] were 1.4 and 1.8, respectively.
The matching figures for `O=C(CCC1CCCCC1)OCCc1c(-c2ccccc2Cl)c2cc(Cl)ccc2[nH]c1=O`: 160 µM, 85 µM, 110 µM, 1.5 and 1.9.
For `C/C=C/C(=O)OCCc1c(-c2ccccc2Cl)c2cc(Cl)ccc2[nH]c1=O` the same measures were 30 µM, 25 µM, 22 µM, 1.3 and 1.2.
In data set [1], `O=c1c(CCO)c(-c2ccccc2Cl)c2cc(Cl)ccc2n1Cc1ccccc1` showed a CC50 of 26 µM. In addition, the half-inhibitory concentration (IC50) with Hepatitis B virus [2] and in the data set on Hepatitis B virus [4] was 12 µM throughout. Besides, the “Selectivity Index” value in data set [3] and in data set [5] was 2.2 each time.
The compound `O=C(CN1C(=O)c2ccccc2C1=O)OCCc1c(-c2ccccc2Cl)c2cc(Cl)ccc2[nH]c1=O` registered a CC50 in data set [1] of 960 µM. Further, the IC50 in the data set on Hepatitis B virus [2] was 170 µM; in the data set on Hepatitis B virus [4], > 960 µM. Besides, the “Selectivity Index” value in data set [3] was <1; in data set [5], 5.7.
The matching figures for `O=CCc1c(-c2ccccc2Cl)c2cc(Cl)ccc2[nH]c1=O`: 120 µM, 76 µM, > 120 µM, <1 and 1.6.
In the case of `O=C(OCCc1c(-c2ccccc2Cl)c2cc(Cl)ccc2[nH]c1=O)C1CCCC1`, in data set [1], half-maximal cytotoxicity (CC50) was put at 46 µM. In addition, the IC50 in the data set on Hepatitis B virus [2] and in the data set with Hepatitis B virus [4] was 46 µM each time. Also, the “Selectivity Index” value in data set [3] and in data set [5] was 1 in each case.
In data set [1], `Cn1c(=O)c(CCO)c(-c2ccccc2Cl)c2cc(Cl)ccc21` registered a CC50 of 34 µM. Moreover, the IC50 came to 22 µM in the data set with Hepatitis B virus [2] and 34 µM with Hepatitis B virus [4]. Besides, the results for the “Selectivity Index” value in data set [3] and in data set [5] were 1 and 1.6, respectively.
In the case of `CCCCCCCC(=O)OCCc1c(-c2ccccc2Cl)c2cc(Cl)ccc2[nH]c1=O`, in data set [1], the midpoint of cytotoxicity, the CC50, lay at 78 µM. Besides, the values for the IC50 in the data set with Hepatitis B virus [2] and in the data set with Hepatitis B virus [4] were 40 µM and > 78 µM, respectively. The figures for the “Selectivity Index” value in data set [3] and in data set [5] were <1 and 1.9, respectively.
Compound `O=C(OCCc1c(-c2ccccc2Cl)c2cc(Cl)ccc2[nH]c1=O)c1cccnc1` showed a half-maximal cytotoxic concentration (CC50) in data set [1] of 170 µM. The IC50 with Hepatitis B virus [2] and in the data set with Hepatitis B virus [4] was 55 µM throughout. Moreover, the “Selectivity Index” value in data set [3] and in data set [5] was 3 throughout.
